# Rows were chosen to be rich in hits. Some 2.6% of all compounds tested hit in one or more screens of this group.
# GSIS activator: GLuc luminescence reporter in INS-1E cells, primary screen for activators of glucose-dependent secretion of insulin | INS-1E GLuc reporter insulin secretion, 2-3 h | activation, % at 16.6 µM | hit rate 0.61% among 370,000 | AID 743287;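 active = lowest replicate activation of at least 40%, so every replicate reaches that level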
# RAD52 inh: RAD52 (human) annealing inhibition. P43351. recombinant RAD52 DNA annealing, FRET fluorescence. inhibition, % at 18.7 µM. hit rate 0.46% among 360,000;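 active = every replicate showing at least 50% inhibition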
# MLL AF4-AF9 inh: blocks AF4 peptide binding to human AF9 | P42568 | AlphaScreen, biotin-AF4 peptide binding to FLAG-AF9 | inhibition, % at 10 µM | hit rate 0.47% among 350,000;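 active = every replicate reaching a set inhibition limit, whatever the replicate mean, cut at about 25% in these data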
# RAD54 inh: RAD54 (human) branch migration inhibition; inhibition, % at 10.4 µM; hit rate 0.14% among 360,000; Q92698; RAD54 Holliday junction branch migration, FAM/BHQ fluorescence; AID 602329;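 active = mean normalized replicate activity at least 40 and at least half of replicates scoring 40 or more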;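 also: inhibitors cause a drop in the FAM fluorescence signal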
# E-selectin induc: induces E-selectin expression in human endothelial cells. P16581. HUVEC E-selectin immunofluorescence imaging; normalized: neutral wells 0, TNF-alpha wells 100. activation, % at 7.58 µM. hit rate 0.37% among 260,000;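 active = mean E-selectin-positive cell signal at least 10% of the positive control, reached in at least 60% of replicates, without over 20% cell loss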
# Target sequence (P16581 whole entry, looked up): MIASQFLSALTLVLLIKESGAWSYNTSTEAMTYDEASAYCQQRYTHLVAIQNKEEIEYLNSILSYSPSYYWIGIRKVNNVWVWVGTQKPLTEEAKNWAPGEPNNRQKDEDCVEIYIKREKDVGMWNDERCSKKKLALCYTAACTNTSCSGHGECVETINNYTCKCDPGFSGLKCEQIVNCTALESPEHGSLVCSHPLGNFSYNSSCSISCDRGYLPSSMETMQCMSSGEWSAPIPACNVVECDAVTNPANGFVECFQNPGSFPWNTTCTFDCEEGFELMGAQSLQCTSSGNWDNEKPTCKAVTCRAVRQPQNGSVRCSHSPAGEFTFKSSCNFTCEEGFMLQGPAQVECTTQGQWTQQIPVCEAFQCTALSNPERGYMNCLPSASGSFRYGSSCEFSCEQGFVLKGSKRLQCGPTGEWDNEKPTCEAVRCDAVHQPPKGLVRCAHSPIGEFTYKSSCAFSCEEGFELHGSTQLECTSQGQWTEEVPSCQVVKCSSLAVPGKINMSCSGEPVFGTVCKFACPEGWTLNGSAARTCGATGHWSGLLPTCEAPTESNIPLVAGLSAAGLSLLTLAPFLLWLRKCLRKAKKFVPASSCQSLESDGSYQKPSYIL
#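 Test system: HUVEC | Signal: Immunofluorescence imaging | Read-out: Percent E-selectin-positive cells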
# rRNA inh HTS: inhibits bacterial ribosomal RNA function over humanized ribosomes | E. coli WT GFP vs humanized-ribosome RFP mutants, fluorescence, 24 h; hits give low values; DMSO median 0, no signal -100 | GFP signal change (wild-type ribosome), % (test concentration not listed) | hit rate 1.6% among 350,000 | AID 720706;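 active = significant combined selectivity score with lowered wild-type GFP, culture density cut under 30%, mutant RFP and density less affected; inactive = any of these conditions unmet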
# A number is an active result; - = inactive; . = not tested or not shown; ! = not active in a repeat.
SMILES,GSIS activator,RAD52 inh,MLL AF4-AF9 inh,RAD54 inh,E-selectin induc,rRNA inh HTS
C[C@H](CO)N1C[C@H](C)[C@H](CN(C)Cc2ccccc2)OCCCC[C@H](C)Oc2ccc(NS(=O)(=O)c3ccc(F)cc3)cc2C1=O,-,77,37,-,.,-
O=C(NCCN1CCOCC1)c1ccc2c(c1)N(Cc1cccc(F)c1)C(=O)c1ccccc1S2,-,-,-,.,.,-
Cc1ccc(CSc2nnc(CCNC(=O)OC(C)(C)C)o2)cc1,.,-,-,-,.,-25
O=C(O)CSc1c(-c2ccccc2)c2cc(Cl)ccc2[nH]c1=O,-,-,-,.,-,-28
CCOC(=O)Cc1nn(Cc2ccc(Cl)cc2)c(=O)c2ccccc12,-,-,-,-,.,-
Cc1cccc(NS(=O)(=O)c2ccc(S(=O)(=O)N3CCCC3)cc2)c1,-,-,-,-,206,-
O=C(N[C@H]1CC[C@H](CCn2cc(Cc3ccccc3)nn2)O[C@@H]1CO)c1cnccn1,-,-,-,-,-,-
COc1ccccc1C(=O)N/C(=C\c1ccc(Br)cc1)C(=O)N1CCCC1,-,-,-,-,.,-40
C#CCOCCOCCOCCNc1nc(N2CCN(C(=O)C([C@@H](C)O)n3cc([C@@H](N)CCCCN)nn3)CC2)nc(N2CCN(C(=O)[C@H](CO)n3cc([C@@H](N)C(C)C)nn3)CC2)n1 (stereo partly specified),-,58.2,54.4,-,-,-
CC(OC(=O)c1ccc(S(C)(=O)=O)c([N+](=O)[O-])c1)C(=O)NC1C2CC3CC(C2)CC1C3 (stereo unspecified),142.9,-,-,-,-,-
CCOc1ccc(OCC(=O)NCCc2nc3ccccc3[nH]2)cc1,.,.,.,-,.,.
CNC[C@@H]1Oc2cc(-c3ccncc3)ccc2S(=O)(=O)N([C@H](C)CO)C[C@H]1C,-,-,-,-,-,-
CC(C)CC#Cc1ccc2c(c1)O[C@H](CN(C)C(=O)c1ccccc1)[C@H](C)CN([C@@H](C)CO)S2(=O)=O,-,-,-,-,85,-
COc1ccc(CC(=O)OCC(=O)c2ccc[nH]2)cc1,-,-,-,-,.,-
CCOC(=O)c1cccc(-c2ccc(C=O)o2)c1,49,-,-,-,-,-
COc1cc(O)c(C(CC(=O)N2CCN(c3ccccc3)CC2)c2ccc(N(C)C)cc2)c(OC)c1 (stereo unspecified),-,-,27.5,-,-,-
COC(=O)c1sccc1NC(=O)CC1C(=O)NCCN1C(=O)Nc1cc(Cl)ccc1OC (stereo unspecified),-,-,-,-,-,-22
CN(Cc1cccc(F)c1)C(=O)CN1CCN(S(=O)(=O)c2ccc3c(c2)OCCCO3)CC1,-,-,-,-,-,-
CCCC(=O)Nc1ccc2c(c1)C(=O)N(C)C[C@@H](OC)[C@@H](C)CN(Cc1ccccn1)[C@@H](C)CO2,-,-,-,-,-,-
CCCCc1c(-c2ccc(F)cc2F)ncn1CCc1ccccc1OC,120,-,-,.,-,-
CC(=O)N(C)C[C@@H]1Oc2cc(C#Cc3ccccn3)ccc2S(=O)(=O)N([C@H](C)CO)C[C@@H]1C,-,-,-,-,70,-
O=C1/C(=C/c2ccccc2F)SC(=S)N1CCC(=O)N1CCCCC1CCO (stereo unspecified),-,-,-,-,-,-23.2
O=C(c1ccc(F)cc1)N1CCOC(c2nc(-c3ccc(F)cc3)no2)C1 (stereo unspecified),-,-,-,-,-,-25
Cc1ccc(S(=O)(=O)N(C)C[C@H]2OCCCC[C@@H](C)Oc3ccc(NC(=O)CCCN(C)C)cc3C(=O)N([C@@H](C)CO)C[C@@H]2C)cc1,-,50.1,-,-,.,-
O=C1/C(=C/c2ccc(Cl)cc2)SC(=S)N1CCC(=O)N1CCCCC1CCO (stereo unspecified),-,-,-,-,.,-
SMILES,GSIS activator,RAD52 inh,MLL AF4-AF9 inh,RAD54 inh,E-selectin induc,rRNA inh HTS
CC1CN(c2ccc([N+](=O)[O-])c(NCCOc3ccccc3)c2)CC(C)N1 (stereo unspecified),.,-,-,-,-,-
C[C@H](O)[C@@H]1CN2CCc3ccc(-c4ccc5c(c4)OCO5)cc3[C@@H]2C[C@@H]1N(C)C(=O)c1cccc(Cl)c1,188,-,.,.,-,-
COCC(=O)N1[C@@H]2c3ccc(C4=CCCC4)c(=O)n3C[C@@H]2[C@@H](CO)[C@@H]1C(=O)N1CCCCC1,-,-,-,-,-,-
CCCNC(=O)N1CC2(C1)CN(Cc1ccccc1)[C@@H](CO)c1[nH]c3cc(OC)ccc3c12,-,-,-,.,-,-
CCc1ccc([C@@H]2CC=C(C(=O)O)[C@H](c3ccc(C)cc3)N2S(=O)(=O)c2ccc(C)cc2)cc1,-,-,-,-,-,-24
COc1ccc(NC2CCCN(C(=O)c3csc(C(C)C)n3)C2)cc1OC (stereo unspecified),-,-,-,-,79,-
COc1ccccc1C(=O)Nc1ccc(S(=O)(=O)N2CCCCC2c2cccnc2)cc1 (stereo unspecified),-,-,-,.,.,-22.4
COc1ccc(-c2cc(C(=O)OCc3ccccn3)c3ccccc3n2)cc1,-,-,-,-,.,-34
COc1ccccc1CCNC(=O)c1cc(COc2cccc(C(F)(F)F)c2)on1,-,-,-,-,.,-34
CC(C)(C)Nc1c2ccccc2nc2ccccc12,-,-,-,-,-,-
N#Cc1c(-c2ccco2)cc(C2CC2)nc1N,71,.,.,-,.,.
O=C1c2ccccc2C(=O)N1CCC(c1ccc(F)cc1)c1ccco1 (stereo unspecified),43,.,.,-,.,.
COC(=O)c1ccc(COc2ccc(C)cc2[N+](=O)[O-])o1,-,-,.,-,-,-23.9
NS(=O)(=O)c1cccc(NC(=O)COC(=O)c2ccccc2C(=O)c2ccccc2)c1,-,-,-,-,.,-32.5
O=C(N[C@H]1C=C[C@@H](CC(=O)N2CCOCC2)O[C@H]1CO)c1ccc2c(c1)OCO2,-,-,-,-,-,-
Cc1cc(N=Nc2ccc(C)c(N=Nc3cc(C)c(N)cc3N)c2)c(N)cc1N,-,80,63,101,-,-
O=C(NCC[C@@H]1CC[C@H](NC(=O)C2CCCC2)[C@@H](CO)O1)c1cnccn1,-,-,-,-,-,-
CCNC(=O)Nc1ccc2c(c1)C(=O)N(C)[C@H]1CC[C@H](CC(=O)NCc3ccccc3F)O[C@@H]1CO2,-,-,-,-,-,-
C[C@@H]1CN([C@@H](C)CO)C(=O)c2cc(C3=CCCC3)cnc2O[C@H]1CN(C)C(=O)Nc1cccc(F)c1,-,.,-,.,-,-

# High-throughput results: PubChem BioAssay, Broad Institute
